# Activity calls are given as the source filed them. The rule behind the calls is not given here.
# How the values were obtained:
# [1] = system: HCT-116; test: Induction of cell cycle arrest in human HCT116 cells assessed as accumulation at S phase at 15 uM after 48 hrs by propidium iodide staining-based flow cytometric analysis in presence of RNase A (reference value: 16.2%); format: functional
# [2] = system: HCT-116; test: Induction of cell cycle arrest in human HCT116 cells assessed as accumulation at G2/M phase at 15 uM after 48 hrs by propidium iodide staining-based flow cytometric analysis in presence of RNase A (reference value: 19.7%); format: functional
# [3] = system: HCT-116; test: Induction of apoptosis in human HCT116 cells assessed as dead cells at 7.5 uM after 48 hrs by annexin V-FITC/propidium iodide staining-based flow cytometric analysis (reference value: 2%); format: functional
# [4] = system: HCT-116; test: Induction of reactive oxygen species in human HCT116 cells at 15 uM after 48 hrs by DCFH-DA staining-based flow cytometric analysis (reference value: 5.1%); format: functional
# Procedure, shortened: (§1)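 HCT116 cells seeded overnight, then exposed to test compounds, alone or with NAC, for 48 h in complete medium. Loaded with 20 μM DCFH-DA for 30 min; intracellular ROS in 20 000 cells per group read by flow cytometry as histograms.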
# [5] = system: HCT-116; test: Induction of reactive oxygen species in human HCT116 cells at 30 uM after 48 hrs by DCFH-DA staining-based flow cytometric analysis in presence of NAC (reference value: 5.1%); format: functional; procedure, shortened: as §1
# [6] = system: HCT-116; test: Induction of apoptosis in human HCT116 cells assessed as late apoptotic cells at 30 uM after 48 hrs by annexin V-FITC/propidium iodide staining-based flow cytometric analysis in presence of NAC (reference value: 7.2%); format: functional
# [7] = system: HCT-116; test: Induction of apoptosis in human HCT116 cells assessed as viable cells at 30 uM after 48 hrs by annexin V-FITC/propidium iodide staining-based flow cytometric analysis in presence of NAC (reference value: 87.4%); format: functional; conditions: HCT-116, 48 h, read-out: Activity
# [8] = Antitumor activity against human HCT116 cells xenografted in nude mouse assessed as tumor growth inhibition at 10 mg/kg, ip administered 3 times per week measured on day 41; format: functional; conditions: HCT-116, ip, 984 h, read-out: TGI
# Procedure, shortened: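 Nude mice given 2 × 10^6 HCT116 cells subcutaneously in flank; at ~120 mm3 randomised, six per group; ip dosing in 200 μL, test agent 5 or 10 mg/kg three times weekly, irinotecan 10 mg/kg once weekly; tumour volume measured twice weekly to day 41; body weight tracked for toxicity.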
# [9] = system: HCT-116; test: Induction of cell cycle arrest in human HCT116 cells assessed as accumulation at G0/G1 phase at 30 uM after 24 hrs by propidium iodide staining-based flow cytometric analysis in presence of RNase A (reference value: 64.6%); format: functional
# [10] = Downregulation of cyclin A expression in human HCT116 cells at 7.5 to 30 uM after 24 hrs by Western blot analysis; format: functional, cell-based; conditions: HCT-116
# Procedure, shortened: (§2)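 HCT116 cells exposed 24 h in complete medium; lysed in RIPA buffer (pH 8.0), protein by BCA, equal loads run on 8–13% SDS-PAGE, PVDF transfer, blocked in 5% BSA/TBST, primary antibodies overnight at 4 °C, HRP secondaries 2 h RT, ECL detection; β-actin as loading control.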
# [11] = Upregulation of phosphorylated H2A.X expression at Ser139 in human HCT116 cells at 7.5 to 30 uM after 24 hrs by Western blot analysis; format: functional, cell-based; conditions: HCT-116
# [12] = Upregulation of ATM expression in human HCT116 cells at 1 hr by Western blot analysis; format: functional, cell-based; conditions: HCT-116
# [13] = Downregulation of ATM expression in human HCT116 cells at 30 uM after 1 hr by Western blot analysis; format: functional, cell-based; conditions: HCT-116, TDE = time-dependent effect
# Procedure, shortened: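 HCT116 cells exposed for 1 h in complete medium; RIPA lysates quantified by BCA, equal protein separated on 8–13% SDS-PAGE, transferred to PVDF, probed with primary antibodies overnight at 4 °C and HRP secondaries, chemiluminescence read-out.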
# [14] = Upregulation of MDM2 expression in p53-null human HCT116 cells at 7.5 to 30 uM after 24 hrs by Western blot analysis; format: functional, cell-based; conditions: HCT-116
# [15] = system: HCT-116; test: Increase in Cul-1 expression in human HCT116 cells after 24 hrs by western blot analysis; format: functional, cell-based; procedure, shortened: as §2
# [16] = system: HCT-116; test: Induction of cell cycle arrest in human HCT116 cells assessed as accumulation at G0/G1 phase at 7.5 uM after 48 hrs by propidium iodide staining-based flow cytometric analysis in presence of RNase A (reference value: 54.3%); format: functional
# [17] = system: HCT-116; test: Induction of cell cycle arrest in human HCT116 cells assessed as accumulation at G2/M phase at 7.5 uM after 48 hrs by propidium iodide staining-based flow cytometric analysis in presence of RNase A (reference value: 19.7%); format: functional
# [18] = system: CAKI-1; test: Antiproliferative activity against human CAKI-1 cells after 24 to 72 hrs by SRB assay; format: functional, cell-based
# Procedure, shortened: (§3)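 Cells grown in 96-well plates (RPMI 1640; MRC-5 in MEM, 10% FBS, antibiotics) with compound […]; fixed in 10% TCA 30 min at 4 °C, stained 0.4% SRB in 1% acetic acid 1 h, dye dissolved in 10 mM Tris pH 10.0, A515 read; viability as % of solvent control, IC50 by nonlinear regression; mean of three independent experiments.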
# [19] = (§4) Antiproliferative activity against human HCT116 cells after 24 to 72 hrs by SRB assay; format: functional, cell-based; conditions: HCT-116; procedure, shortened: as §3
# [20] = system: HCT-116; test: as §4; format: functional, cell-based; procedure, shortened: as §3
# [21] = system: Mus musculus; test: Upregulation of p27 in human HCT116 cells xenografted in nude mouse at 5 to 10 mg/kg, ip administered 3 times per week measured on day 41 by Western blot analysis; format: functional, organism-based; conditions: HCT-116
# Procedure, shortened: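 HCT116 xenografts in nude mice dosed ip at 5 or 10 mg/kg three times weekly to day 41. Portions of the excised frozen tumors were thawed on ice, homogenized in complete lysis buffer, protein quantified by Bradford, and p21, p27 and Skp2 assessed by Western blot with β-actin as internal control.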
# [22] = system: Mus musculus; test: Upregulation of p27 in human HCT116 cells xenografted in nude mouse at 5 to 10 mg/kg, ip administered 3 times per week measured on day 41 by H and E staining-based phase contrast microscopic analysis; format: functional, organism-based; conditions: HCT-116
# Procedure, shortened: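 Tumors excised from the xenograft study (ip 5 or 10 mg/kg three times weekly, day 41) were formalin-fixed and paraffin-embedded. Sections were probed with antibody, detected by LSAB/HRP, counterstained with H&E and photographed under an inverted phase-contrast microscope.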
# [23] = system: Mus musculus; test: Downregulation of Skp2 in human HCT116 cells xenografted in nude mouse at 5 to 10 mg/kg, ip administered 3 times per week measured on day 41 by […]; format: functional, organism-based; conditions: HCT-116
# Procedure, shortened: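 Formalin-fixed, paraffin-embedded xenograft sections (mice dosed ip three times weekly) probed with antibodies, detected by LSAB/HRP, counterstained with H&E, imaged by inverted phase-contrast microscopy.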
# [24] = system: HCT-116; test: Induction of cell cycle arrest in human HCT116 cells assessed as accumulation at sub-G1 phase after 24 hrs by propidium iodide staining-based flow cytometric analysis in presence of RNase; format: functional
# [25] = system: HCT-116; test: Induction of apoptosis in human HCT116 cells assessed as cleaved PARP level at 30 uM up to 48 hrs by Western blot analysis in presence of NAC
structure (smiles),measurement,setting,value
O=C/C=C/c1ccc2c(c1)O[C@@H](CO)[C@H](c1ccc(O)c(O)c1)O2 [AMERICANIN A],Activity,[1],8.2%
same,Activity,[2],20.3%
same,Activity,[3],2%
same,Activity,[4],7.9%
same,Activity,[5],9.9%
same,Activity,[6],18.9%
same,viability at 30 µM,[7],73.2%
same,inhibition in vivo at 10 mg/kg,[8],55.7%
same,Activity,[9],39%
same,Activity,[10],Active
same,Activity,[11],Active
same,Activity,[12],Dose-dependent effect
same,Activity,[13],tde
same,Activity,[14],Active
same,Activity,[15],Active
same,Activity,[16],55.2%
same,Activity,[17],19%
same,IC50,[18],66.4 µM
same,IC50,[19],7.6 µM
same,Activity,[20],Dose-dependent effect
same,Activity,[21],Active
same,Activity,[22],Active
same,Activity,[23],Active
same,Activity,[24],Dose-dependent effect
same,Activity,[25],inactive
